Active and inactive are the calls of the source. The calls are words filed in the database; no cut-off is given here.
How the values were obtained:
Adenosine receptor A3 [1] = molecular target: T1, Adenosine receptor A3 (Homo sapiens, UniProt P0DMS8); experiment: Displacement of CA200645 from human adenosine A3 receptor expressed in CHO CRE-SPAP cells incubated for 1 hr by fluorescence analysis; format: cell-based
Method in brief: (§1)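 Live confluent CHO cells expressing A1AR or A3AR were washed into HEPES-buffered saline, pH 7.4. Increasing concentrations of competitor were added with 25 nM fluorescent xanthine ligand CA200645 and incubated 1 h at 37°C, then imaged for total intensity. IC50 was converted to Ki by Cheng-Prusoff using ligand KD 17.0 nM (A1) or 3.11 nM (A3). Values are mean of n experiments run in duplicate.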

[2] = molecular target: Adenosine receptors; A1 & A3 (Homo sapiens) (UniProt P30542+P0DMS8); experiment: Selectivity ratio of Ki for human adenosine A1 receptor expressed in CHO cells to Ki for human adenosine A3 receptor expressed in CHO CRE-SPAP cells; format: functional, cell-based
Method in brief: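 Ratio of Ki at A1AR to Ki at A3AR. Both Ki values come from the live-cell CA200645 competition assay (25 nM tracer, 1 h, 37°C), with Cheng-Prusoff correction using KD 17.0 nM (A1) and 3.11 nM (A3).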

Adenosine receptor A1 = molecular target: T2, Adenosine receptor A1 (Homo sapiens, UniProt P30542); experiment: Displacement of CA200645 from human adenosine A1 receptor expressed in CHO cells incubated for 1 hr by fluorescence analysis; format: cell-based; method in brief: as §1
T2 sequence (P30542 whole entry): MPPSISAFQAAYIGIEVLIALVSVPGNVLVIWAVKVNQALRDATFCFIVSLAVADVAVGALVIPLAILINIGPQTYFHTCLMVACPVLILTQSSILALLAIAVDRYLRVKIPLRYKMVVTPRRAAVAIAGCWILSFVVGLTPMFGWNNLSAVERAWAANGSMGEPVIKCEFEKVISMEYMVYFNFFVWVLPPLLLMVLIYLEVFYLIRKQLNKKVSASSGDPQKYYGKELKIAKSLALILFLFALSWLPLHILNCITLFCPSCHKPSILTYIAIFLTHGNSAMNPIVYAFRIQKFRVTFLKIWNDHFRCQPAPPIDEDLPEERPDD

Adenosine receptor A2a [3] = molecular target: T3, Adenosine receptor A2a (Homo sapiens, UniProt P29274); experiment: Displacement of [3H]-ZM241385 from human adenosine A2A receptor expressed in HeLa cells at 10 uM; format: cell-based
Method in brief: (§2)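 Human A2AAR expressed in transfected HeLa cells, with [3H]-ZM241385 as radioligand. Percent inhibition was measured at a single 10 µM concentration. Ki was determined only where displacement exceeded 50% at 10 µM.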

Adenosine receptor A3 [4] = molecular target: T1, Adenosine receptor A3; experiment: Competitive antagonist activity at YFP linked human adenosine A3 receptor expressed in CHO CRE-SPAP cells assessed as inhibition of NECA-induced receptor internalization preincubated for 30 mins followed by addition of NECA measured after 60 mins by H33342 staining-based fluorescence analysis; format: cell-based
Method in brief: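 Cells stably expressing YFP-tagged A3AR, serum-free DMEM/F12 with 2 mM L-glutamine, preincubated 30 min at 37°C with a fixed 10 µM antagonist or with medium only. Rising NECA concentrations were then added for 60 min. Cells were fixed in 3% paraformaldehyde, nuclei stained with H33342 and imaged confocally. Read-out was YFP granule count per cell. Antagonist KD came from the Gaddum dose-ratio equation, n=5 run in triplicate.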

HeLa = experiment: Selectivity ratio of Ki for human adenosine A2A receptor expressed in HeLa cells to Ki for human adenosine A3 receptor expressed in CHO CRE-SPAP cells; format: cell-based
Adenosine receptor A2a [5] = molecular target: T3, Adenosine receptor A2a; experiment: Displacement of [3H]-ZM241385 from human adenosine A2A receptor expressed in HeLa cells; format: cell-based; method in brief: as §2

T3 sequence (P29274 whole entry): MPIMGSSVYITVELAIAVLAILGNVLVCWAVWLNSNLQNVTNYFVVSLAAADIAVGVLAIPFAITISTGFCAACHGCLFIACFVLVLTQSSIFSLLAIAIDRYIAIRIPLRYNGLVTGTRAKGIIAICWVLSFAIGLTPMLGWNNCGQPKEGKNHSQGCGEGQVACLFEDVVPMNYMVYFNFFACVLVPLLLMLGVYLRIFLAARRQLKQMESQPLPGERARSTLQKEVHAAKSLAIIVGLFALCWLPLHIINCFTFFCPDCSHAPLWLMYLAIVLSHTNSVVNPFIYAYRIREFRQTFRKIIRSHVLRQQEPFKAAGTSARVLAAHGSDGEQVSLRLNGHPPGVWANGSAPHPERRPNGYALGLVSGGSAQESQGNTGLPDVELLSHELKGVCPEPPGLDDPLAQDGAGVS
T1 sequence (P0DMS8 whole entry, looked up): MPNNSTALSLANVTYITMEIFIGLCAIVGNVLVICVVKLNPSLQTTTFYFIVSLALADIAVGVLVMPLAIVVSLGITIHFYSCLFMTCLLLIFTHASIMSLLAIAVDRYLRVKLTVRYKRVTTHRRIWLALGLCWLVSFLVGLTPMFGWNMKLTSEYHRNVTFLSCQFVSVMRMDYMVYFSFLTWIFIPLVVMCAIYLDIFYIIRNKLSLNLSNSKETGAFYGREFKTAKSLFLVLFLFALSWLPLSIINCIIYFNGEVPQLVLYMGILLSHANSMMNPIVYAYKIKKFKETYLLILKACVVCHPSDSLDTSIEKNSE

Ki (Adenosine receptor A3 [1]; read-out: pKi (converted)) [nM]	Ratio Ki [2]	Ki (Adenosine receptor A1) [nM]	Activity (Adenosine receptor A2a [3])	Kd (Adenosine receptor A3 [4]) [nM]	Ki (Adenosine receptor A3 [1]; read-out: Ki) [nM]	pKi (Adenosine receptor A1; cho)	Ki (Adenosine receptor A2a [5]) [nM]	Structure (SMILES)	Ratio Ki (HeLa)
2400	1.2	3160	–	–	–	–	–	O=C(Nc1ccc2[nH]ncc2c1)c1ccc[nH]1	–
550	102	56200	inactive	741	–	–	–	CCc1cc2c(=O)[nH]c(-c3ccoc3)nc2s1	–
4900	2	12300	–	–	–	–	–	CC(C)(C)C(=O)Nc1nc(C2CC2)cs1	–
331	16	6170	–	–	–	–	–	O=C(Nc1nc2ccccc2s1)c1cc2ccccc2s1	–
2000	14	22900	–	–	–	–	–	CCc1cc2c(O)nc(-c3ccncc3)nc2s1	–
110	34	3090	–	–	120	–	–	COc1cccc2sc(NC(=O)c3cc4ccccc4s3)nc12	–
2190	24	29500	–	–	–	–	–	CSc1sc(NC(=O)C=C(C)C)nc1C	–
138	2	347	–	–	–	–	–	O=c1[nH]c(-c2ccco2)nc2scc(-c3ccco3)c12	–
398	4	1950	–	–	–	–	–	Cc1sc2nc(-c3ccoc3)[nH]c(=O)c2c1C	–
2290	> 38	–	inactive	–	–	> 4	–	CCc1cc2c(O)nc(N3CCCC3)nc2s1	–
380	5	2820	–	–	–	–	–	O=C(Nc1nc2c(s1)CCC2)c1cc2ccccc2s1	–
33.9	101	3720	–	741	40	–	2900	O=C(Nc1nc(C2CC2)cs1)c1cc2ccccc2s1	72
1820	70	61700	–	–	–	–	–	CCc1cc2c(=O)[nH]c(C3CC3)nc2s1	–
105	29	2950	inactive	–	120	–	–	O=C(Nc1nc(C2CC2)cs1)c1ccoc1	–
13500	6	75900	–	–	–	–	–	CCc1cc2c(O)ncnc2s1	–
